Drawing on ChEMBL document CHEMBL1157183, “Synthesis and discovery of a novel pyrazole derivative as an inhibitor of apoptosis through modulating integrin beta4, ROS, and p53 levels in vascular endothelial cells” (2008), this text covers Flu intensity and Activity for 1 molecule.

Active and inactive are the calls of the source. The calls are words filed in the database; no cut-off is given here.

Test [1] has as its system HUVEC. Briefly: Decrease in integrin beta4 level in HUVEC cells at 25 uM after 12 hrs in absence of serum and FGF2. It counts as functional, Homo sapiens. Summed up:
(§1)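 HUVECs, passages 10–20, grown to sub-confluence, washed and switched to basal M199 without FBS and FGF-2; 25 µM in DMSO for 12, 24 or 48 h. Comparators were cells kept in M199 with 20% FBS plus 70 ng/mL FGF-2 and cells in basal medium alone. Immunofluorescence used rabbit anti-human integrin β4 and FITC-IgG secondary, read by laser scanning confocal microscopy as relative fluorescence intensity; n = 3.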

For test [2], the system named is HUVEC. Briefly: Increase in cell viability of HUVEC cells at 25 uM. It counts as functional, cell-based. As to conditions: Homo sapiens. The method in brief:
(§2)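 Sub-confluent HUVECs, passages 10–20, were washed and cultured in M199 without serum and FGF-2. They were treated at 5, 10, 20, 25, 50 and 100 µM (DMSO vehicle at a non-toxic final level). Viability was measured by MTT at 24 and 48 h against deprived control and full-medium normal cells; n = 3.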

Test [3] deals with HUVEC. Briefly: Induction of apoptosis in HUVEC cells at 100 uM by MTT assay. Format: functional, cell-based. As to conditions: Homo sapiens. Summed up: as §2
Test [4] has as its system HUVEC. The experiment in a line: Inhibition of DNA fragmentation in HUVEC cells at 25 uM after 24 hrs by TUNEL assay. It counts as functional, cell-based. Conditions: Homo sapiens. Summed up:
(§3)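 TUNEL staining was done on HUVECs deprived of serum and FGF-2 (basal M199) and treated with 25 µM for 24 h. Apoptotic cells were quantified as a percentage from fluorescent micrographs, relative to deprived control and to cells in M199 with 20% FBS plus 70 ng/mL FGF-2.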

For test [5], the system named is HUVEC. The experiment in a line: Reduction of serum and FGF2 deprivation-induced apoptosis in HUVEC cells at 25 uM after 24 hrs. It counts as functional, Homo sapiens. Details: scale not given: the % may be the effect or the level left. The method in brief: as §3
Test [6] concerns HUVEC. Briefly: Inhibition of nuclear DNA condensation in HUVEC cells at 25 uM after 24 hrs by acridine orange staining assay. Format: functional, cell-based. Conditions: Homo sapiens. Summed up:
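Serum/FGF-2-deprived HUVECs were treated with 25 µM for 24 h, then stained with acridine orange for 5 min. Nuclear condensation and fragmentation were examined by laser scanning confocal microscopy.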

The subject of test [7] is HUVEC. The experiment in a line: Decrease in serum and FGF2 deprivation-induced intracellular ROS level in HUVEC cells. It counts as functional, cell-based. Conditions: Homo sapiens. Summed up:
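Intracellular ROS measured with the DCHF probe, which oxidises to fluorescent DCF. Cells were HUVECs in basal M199 lacking serum and FGF-2, exposed to 25 µM for 12, 24 and 48 h. Fluorescence was imaged by laser scanning confocal microscopy and expressed as relative DCF intensity per cell in the scanned area; n = 3.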

For test [8], the system named is HUVEC. Briefly: Suppression of apoptosis in HUVEC cells at 25 uM by MTT assay. It counts as functional, cell-based. Conditions: Homo sapiens. Summed up: as §2
For orientation: Tetrazolium dyes change colour on reduction, which living cells bring about.

Test [9] deals with HUVEC. Briefly: Decrease in integrin beta4 level in HUVEC cells at 25 uM after 48 hrs in absence of serum and FGF2. Format: functional, Homo sapiens. Summed up:
as §1

Test [10] relates to HUVEC. Briefly: Induction of apoptosis in HUVEC cells at 50 uM by MTT assay. As to conditions: Homo sapiens. Format: functional, cell-based. Summed up:
as §2

The test system of test [11] is HUVEC. Briefly: Decrease in integrin beta4 level in HUVEC cells at 25 uM after 24 hrs in absence of serum and FGF2. Format: functional, Homo sapiens. The method in brief:
as §1

Test [12] relates to HUVEC. Briefly: Decrease in serum and FGF2 deprivation-induced p53 level in HUVEC cells. As to conditions: Homo sapiens. It counts as functional, cell-based. The method in brief:
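Serum/FGF-2-deprived HUVECs (basal M199) received 25 µM for 12, 24 and 48 h. Comparators were cells in M199 with 20% FBS and 70 ng/mL FGF-2 and untreated deprived cells. p53 was detected by immunofluorescence with rabbit anti-human p53 and FITC-IgG secondary, semiquantified as relative intensity by confocal microscopy; n = 3.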

For the molecule `CCOC(=O)c1c(-c2ccccc2Cl)nn(-c2ccccc2)c1C`, the Flu intensity in test [1] is listed as 6.307; in [9], 13.14; in [11] it was 9.083. In addition, the result in test [2], in test [3], in [4], in [6], in [7] and in [8] was Active. Further, the outcome in test [10] and in test [12] was Active. This molecule displayed an Activity in test [5] of 19.16%.
